Among the data in ChEMBL document CHEMBL1122187, “Synthesis and antiviral activity of certain carbamoylpyrrolopyrimidine and pyrazolopyrimidine nucleosides” (1982) are Virus rating and Plaque reduction values, retold here.

For experiment [1], the system named is Vero. The experiment is described as follows: In vitro antiviral activity against herpes simplex type 1 (HSV-1) virus was determined in african green monkey kidney (vero,V) expressed as virus rating. In kind it is functional, Chlorocebus sabaeus. In a few lines:
(§1)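 Cell monolayers (18 h) infected with 320 TCID50 of virus. Compound was added within 15–30 min at half-log dilutions from 1000 to 1 μg/mL. After 72 h at 37 °C in 5% CO2, CPE was scored 0–4 by microscopy. VR = sum of (virus control − treated) scores, halved at partially toxic levels, divided by 10 × test cups per drug level.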

The test system of experiment [2] is Vero. The experiment is described as follows: In vitro antiviral activity against parainfluenza type 3(para 3) virus was determined in african green monkey kidney (vero,V) expressed as virus rating. In kind it is functional, Chlorocebus sabaeus. In a few lines:
as §1

The test system of experiment [3] is Vero. Briefly: In vitro antiviral activity against vaccinia(VV) virus was determined in african green monkey kidney (vero,V) expressed as virus rating. The class given is functional, Chlorocebus sabaeus. The gist of the method:
as §1

In experiment [4] the test system is Vero. The experiment is described as follows: In vitro antiviral activity against parainfluenza type 3(para 3) virus was determined in african green monkey kidney (vero,V) expressed as virus rating. Toxic level(>1000 ug/mL). In kind it is functional, Chlorocebus sabaeus. In a few lines:
as §1

For experiment [5], the system named is HEp-2. The experiment is described as follows: In vitro antiviral activity against vaccinia(VV) virus was determined in human laryngeal epithelioma (HEp-2,H)expressed as virus rating. Toxic level(320 ug/mL). The class given is functional. The gist of the method:
as §1

Experiment [6] relates to HEp-2. The experiment is described as follows: In vitro antiviral activity against parainfluenza type 3 (para 3) virus was determined in human laryngeal epithelioma (HEp-2,H)expressed as virus rating. Toxic level(320 ug/mL). In kind it is functional. The gist of the method: as §1
For experiment [7], the system named is Vero. The experiment is described as follows: In vitro antiviral activity against herpes simplex type 1 (HSV-1) virus was determined in african green monkey kidney (vero,V) expressed as virus rating. Toxic level(>1000 ug/mL). In kind it is functional, Chlorocebus sabaeus. In a few lines:
as §1

Experiment [8] deals with HEp-2. Briefly: In vitro antiviral activity against herpes simplex type 1 (HSV-1) virus was determined in human laryngeal epithelioma (HEp-2,H)expressed as virus rating. Toxic level(320 ug/mL). The class given is functional. The gist of the method: as §1
The subject of experiment [9] is Vero. The experiment is described as follows: In vitro antiviral activity against vaccinia(VV) virus was determined in african green monkey kidney (vero,V) expressed as virus rating. Toxic level(>1000 ug/mL). In kind it is functional, Chlorocebus sabaeus. The gist of the method: as §1
Experiment [10] deals with Vero. Briefly: Percentage plaque reduction was determined against pichinde(PICH) virus in african green monkey kidney (vero,V).Toxic level(320 ug/mL). The class given is functional, Chlorocebus sabaeus. In a few lines:
(§2)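 Infected Vero 24-well monolayers: virus adsorbed 1 h at 37 °C, then overlaid with agar holding dilutions of compound and incubated again at 37 °C with CO₂. Plaques were stained with crystal violet and counted. Inhibition was scored as % plaque reduction bands (10-30%, 31-60%, 61-90%), each tied to a drug concentration range.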

Experiment [11] deals with Vero. The experiment is described as follows: In vitro antiviral activity against herpes simplex type 1 (HSV-1) virus was determined in african green monkey kidney (vero,V) expressed as virus rating. Toxic level(320 ug/mL). The class given is functional, Chlorocebus sabaeus. The gist of the method: as §1
Experiment [12] concerns Vero. The experiment is described as follows: Percentage plaque reduction was determined against Sandfly fever (SF) virus in african green monkey kidney (vero,V) at a conc of 25-100 ug/mL. Toxic level(320 ug/mL). The class given is functional, Chlorocebus sabaeus.
Experiment [13] relates to Vero. The experiment is described as follows: Percentage plaque reduction was determined against pichinde(PICH) virus in african green monkey kidney (vero,V). In kind it is functional, Chlorocebus sabaeus. In a few lines: as §2
In experiment [14] the test system is Vero. Briefly: Percentage plaque reduction was determined against rift valley fever(RVF) virus in african green monkey kidney (vero,V) at a conc of <25 ug/mL. Toxic level(320 ug/mL). The class given is functional, Chlorocebus sabaeus.
The subject of experiment [15] is Vero. Briefly: In vitro antiviral activity against parainfluenza type 3(para 3) virus was determined in african green monkey kidney (vero,V) expressed as virus rating. Toxic level(320 ug/mL). In kind it is functional, Chlorocebus sabaeus. In a few lines: as §1
Experiment [16] has as its system Vero. The experiment is described as follows: Percentage plaque reduction was determined against venezuelan equine encephalitis (VEE) virus in african green monkey kidney (vero,V) at a conc of 250-500 ug/mL. Toxic level(320 ug/mL). In kind it is functional, Chlorocebus sabaeus.
The subject of experiment [17] is Vero. The experiment is described as follows: Percentage plaque reduction was determined against venezuelan equine encephalitis (VEE) virus in african green monkey kidney (vero,V) at a conc of 100-250 ug/mL. Toxic level(>1000 ug/mL). The class given is functional, Chlorocebus sabaeus.
In experiment [18] the test system is Vero. The experiment is described as follows: Percentage plaque reduction was determined against Sandfly fever (SF) virus in african green monkey kidney (vero,V) at a conc of 25-100 ug/mL. Toxic level(>1000 ug/mL). The class given is functional, Chlorocebus sabaeus.
Experiment [19] relates to Vero. The experiment is described as follows: Percentage plaque reduction was determined against venezuelan equine encephalitis (VEE) virus in african green monkey kidney (vero,V) at a conc of 250-500 ug/mL. Toxic level(>1000 ug/mL). The class given is functional, Chlorocebus sabaeus.
Experiment [20] deals with Vero. The experiment is described as follows: Percentage plaque reduction was determined against venezuelan equine encephalitis (VEE) virus in african green monkey kidney (vero,V) at a conc of <25 ug/mL./Toxic level(>1000 ug/mL). The class given is functional, Chlorocebus sabaeus.
Experiment [21] concerns Vero. The experiment is described as follows: Percentage plaque reduction was determined against Sandfly fever (SF) virus in african green monkey kidney (vero,V) at a conc of 250-500 ug/mL. Toxic level(>1000 ug/mL). The class given is functional, Chlorocebus sabaeus.
Experiment [22] has as its system Vero. The experiment is described as follows: Percentage plaque reduction was determined against pichinde(PICH) virus in african green monkey kidney (vero,V). Toxic level(>1000 ug/mL); 31-60. In kind it is functional, Chlorocebus sabaeus. The gist of the method: as §2
The subject of experiment [23] is Vero. Briefly: Percentage plaque reduction was determined against yellow fever(YF) virus in african green monkey kidney Toxic level(>1000 ug/mL). In kind it is functional, Chlorocebus sabaeus.
For experiment [24], the system named is Vero. The experiment is described as follows: Percentage plaque reduction was determined against venezuelan equine encephalitis (VEE) virus in african green monkey kidney (vero,V) at a conc of 25-100 ug/mL. Toxic level(>1000 ug/mL). The class given is functional, Chlorocebus sabaeus.
The subject of experiment [25] is Vero. The experiment is described as follows: Percentage plaque reduction was determined against rift valley fever(RVF) virus in african green monkey kidney (vero,V) at a conc of 25-100 ug/mL. Toxic level(>1000 ug/mL). The class given is functional, Chlorocebus sabaeus.
The subject of experiment [26] is Vero. Briefly: Percentage plaque reduction was determined against rift valley fever(RVF) virus in african green monkey kidney (vero,V) at a conc of 100-250 ug/mL. Toxic level(>1000 ug/mL). The class given is functional, Chlorocebus sabaeus.
In experiment [27] the test system is Vero. Briefly: Percentage plaque reduction was determined against rift valley fever(RVF) virus in african green monkey kidney (vero,V) at a conc of <25 ug/mL. Toxic level(>1000 ug/mL). In kind it is functional, Chlorocebus sabaeus.
In experiment [28] the test system is Vero. The experiment is described as follows: Percentage plaque reduction was determined against Sandfly fever (SF) virus in african green monkey kidney (vero,V) at a conc of <25 ug/mL. Toxic level(>1000 ug/mL). In kind it is functional, Chlorocebus sabaeus. The gist of the method: as §2
Experiment [29] concerns Vero. Briefly: 0 Percentage plaque reduction was determined against rift valley fever(RVF) virus in african green monkey kidney (vero,V) at a conc of 250-500 ug/mL. Toxic level(>1000 ug/mL). The class given is functional, Chlorocebus sabaeus.
Experiment [30] relates to Vero. The experiment is described as follows: Percentage plaque reduction was determined against Sandfly fever (SF) virus in african green monkey kidney (vero,V) at a conc of 100-250 ug/mL. Toxic level(>1000 ug/mL). The class given is functional, Chlorocebus sabaeus.

`CSc1ncnc2c([C@@H]3O[C@H](CO)[C@@H](O)[C@H]3O)n[nH]c12`: the values for the Virus rating in the experiment with Vero [1], in the experiment on Vero [2] and in the experiment on Vero [3] were 0.8, 1.3 and 1.4, respectively.

As for `NC(=O)c1ncnc2c1cnn2C1O[C@H](CO)[C@@H](O)[C@H]1O` (stereo partly specified), the Virus rating in the experiment on Vero [4] was found to be 0; with HEp-2 [5], 0.2; in the experiment on HEp-2 [6] it was 0; in the experiment on Vero [7], 0; in the experiment with HEp-2 [8], 0; in the experiment on Vero [9], 0.

`OC[C@H]1OC(n2ccc3c(Cl)ncnc32)[C@H](O)[C@@H]1O` (stereo partly specified): the Plaque reduction in the experiment with Vero [10] is reported as more than 90%; with Vero [12], 90%; in the experiment on Vero [13], more than 90%; with Vero [14], more than 90%; in the experiment on Vero [16], 0%. For the same compound, the Virus rating was 0.2 in the experiment with Vero [11] and 0.1 with Vero [15].

`O=C1N=CN=C2C1C=NN2C1O[C@H](CO)[C@@H](O)[C@H]1O` (stereo partly specified): the Plaque reduction in the experiment with Vero [17] worked out at 0%; with Vero [18], 0%; with Vero [19], 0%; in the experiment on Vero [20], 0%; with Vero [21] it was 0%; in the experiment with Vero [22], 31%. Also, the Plaque reduction in the experiment with Vero [23], in the experiment with Vero [24], in the experiment with Vero [25], in the experiment with Vero [26], in the experiment with Vero [27] and in the experiment with Vero [28] was 0% in each case. Besides, the Plaque reduction in the experiment with Vero [29] and with Vero [30] was 0% in each case. Besides, the Virus rating with Vero [7] is given as 0.
